According to paper PMC12484386 (Journal of Clinical Pharmacology, 2025):

Experiments:
[1] = single oral 5 mg radiolabeled fruquintinib, healthy volunteers; cited from earlier work
[2] = cited from earlier work
[3] = cited from earlier work; remark: listed apart in the source
plasma protein = conditions: cited from earlier work
Hepatic impairment study = type: in vivo, human
Outline: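 Open-label single oral dose after ≥10 h overnight fast, held to 2 h postdose: Child-Pugh B (n=8) 2 mg; matched normal hepatic function (n=8) 5 mg. Parent and M11 plasma sampled predose to 240 h by validated LC-MS/MS (1.00-750 ng/mL). Data dose-normalized to 5 mg. Ln-transformed parameters by one-way ANOVA, cohort fixed; GMR and 90% CI back-transformed; unbound parameters analysed likewise.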

[4] = Safety and tolerability, renal impairment study; type: in vivo, human
[5] = cited from earlier work; remark: listed apart in the source
[6] = Safety and tolerability, hepatic impairment study; type: in vivo, human
AAG = experiment: Separate in vitro equilibrium dialysis study, binding to AAG; type: in vitro ADME; conditions: AAG (alpha-1-acid glycoprotein)
Renal impairment study = type: in vivo, human
Outline: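 Renal function by Cockcroft-Gault. Parent and M11 plasma predose to 240 h by LC-MS/MS (1.00-750 ng/mL); unbound fraction by equilibrium dialysis at 4 h. Ln-parameters by one-way ANOVA; GMR with 90% CI.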

[7] = Plasma protein binding in human plasma at 1-10 µM; type: in vitro ADME
HSA = HSA (Homo sapiens, UniProt P02768); experiment: Separate in vitro equilibrium dialysis study, binding to HSA; type: in vitro ADME; conditions: HSA (human serum albumin)
[8] = moderate hepatic impairment vs normal hepatic function
[9] = moderate renal impairment vs normal renal function
[10] = severe renal impairment compared with normal renal function
[11] = severe renal impairment vs normal renal function

Sequence of HSA (P02768 25-609): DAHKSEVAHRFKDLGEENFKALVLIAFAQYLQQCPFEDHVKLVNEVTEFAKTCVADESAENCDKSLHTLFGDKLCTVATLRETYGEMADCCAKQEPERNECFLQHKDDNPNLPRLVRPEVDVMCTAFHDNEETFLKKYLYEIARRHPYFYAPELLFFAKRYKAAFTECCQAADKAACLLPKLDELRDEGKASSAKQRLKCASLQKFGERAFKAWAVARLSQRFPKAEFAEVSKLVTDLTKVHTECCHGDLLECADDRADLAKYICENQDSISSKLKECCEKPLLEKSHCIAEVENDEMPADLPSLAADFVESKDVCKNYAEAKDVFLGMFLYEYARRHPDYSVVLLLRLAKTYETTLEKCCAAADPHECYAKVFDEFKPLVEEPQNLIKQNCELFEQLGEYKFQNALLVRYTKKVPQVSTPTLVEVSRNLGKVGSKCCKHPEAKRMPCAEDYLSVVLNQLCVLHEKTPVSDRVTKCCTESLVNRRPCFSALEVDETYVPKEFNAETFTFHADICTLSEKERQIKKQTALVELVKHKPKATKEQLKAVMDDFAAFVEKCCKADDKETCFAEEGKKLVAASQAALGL

CL/F, mean (SD) (Hepatic impairment study; moderate hepatic impairment (Child-Pugh B), N = 8, single oral 2 mg): 17.4 mL/min
difference in dose-normalized Cmax (Hepatic impairment study; moderate hepatic impairment compared with normal hepatic function): less than 5%
AUCs lower (Hepatic impairment study; moderate hepatic impairment compared with normal hepatic function, dose normalized): approximately 10%
LS GMR DN AUC0-inf [90% CI] (Hepatic impairment study; [8]): 0.91
LS GMR DN AUC0-t [90% CI] (Hepatic impairment study; [8]): 0.89
LS GMR DN Cmax [90% CI] (Hepatic impairment study; [8]): 1.04
CL/F, mean (SD) (Hepatic impairment study; normal hepatic function, N = 8, single oral 5 mg): 15.3 mL/min
fraction unbound at 0.1 µM (AAG): 0.356
fraction unbound at 1 µM (AAG): 0.358
fraction unbound at 10 µM (AAG): 0.413
CL/F, mean (SD) (Renal impairment study; moderate renal impairment (CrCl 30-59 mL/min), N = 8, single oral 5 mg): 14.2 mL/min
difference across Cmax, AUC0-t, and AUC0-inf (Renal impairment study; moderate renal impairment compared with normal renal function): less than 8%
LS GMR DN AUC0-inf [90% CI] (Renal impairment study; [9]): 1.07
LS GMR DN AUC0-t [90% CI] (Renal impairment study; [9]): 1.06
LS GMR DN Cmax [90% CI] (Renal impairment study; [9]): 0.95
CL/F, mean (SD) (Renal impairment study; normal renal function, N = 8, single oral 5 mg): 15.0 mL/min
CL/F, mean (SD) (Renal impairment study; severe renal impairment (CrCl 15-29 mL/min), N = 8, single oral 2 mg): 15.0 mL/min
difference in AUCs (Renal impairment study; [10]): less than 3%
dose-normalized Cmax lower (Renal impairment study; [10]): approximately 11%
LS GMR DN AUC0-inf [90% CI] (Renal impairment study; [11]): 1.01
LS GMR DN AUC0-t [90% CI] (Renal impairment study; [11]): 0.97
LS GMR DN Cmax [90% CI] (Renal impairment study; [11]): 0.89
fraction unbound at 1 µM [7]: 0.046
fraction unbound at 3 µM [7]: 0.047
fraction unbound at 10 µM [7]: 0.047
fraction unbound at 0.1 µM (HSA): 0.0565
fraction unbound at 1 µM (HSA): 0.0635
fraction unbound at 10 µM (HSA): 0.0627
Structure (SMILES): CNC(=O)c1c(C)oc2cc(Oc3ncnc4cc(OC)c(OC)cc34)ccc12 [fruquintinib]
dose recovered in feces [1]: 30%
dose recovered in urine [1]: approximately 60%
dose recovered unchanged in feces [1]: 5%
dose recovered unchanged in urine [1]: 0.5%
change in fruquintinib exposure ([2]; co-administration with itraconazole, a strong CYP3A inhibitor): did not result in clinically meaningful change
reduction of fruquintinib exposure ([2]; concurrent use of rifampin, a strong metabolic enzyme inducer): approximately 65%
elimination half-life (t1/2) [3]: approximately 42 h
weight-normalized apparent clearance [3]: approximately 0.17 mL/min/kg
time to steady-state concentrations ([3]; consecutive QD dosing): 14 days
median time to maximum plasma concentration (Tmax) ([3]; oral administration, patients with cancer): approximately 2 h
accumulation at steady-state ([3]; relative to a single dose, QD dosing): approximately 4 fold
protein binding in human plasma (plasma protein): approximately 95%
participants with TEAEs ([4]; 3 of the 24 participants): 12.5%
participants with headache ([4]; moderate renal impairment, one of eight, grade 1, nonserious, not related): 12.5%
participants with hypoglycemia ([4]; moderate renal impairment, one of eight, grade 3, nonserious, not related): 12.5%
participants with eye pruritis and periorbital edema ([4]; normal renal function, one of eight, grade 1, nonserious, not related): 12.5%
inter-individual variability in apparent oral clearance [5]: 26%
impact of mild to moderate renal impairment and mild hepatic impairment on PK ([5]; population PK analysis): no clinically meaningful impact
participants with treatment emergent adverse events (TEAEs) ([6]; 4 of the 16 participants, all TEAEs in moderate hepatic impairment): 25.0%
tolerability ([6]; both studies, single dose 2 or 5 mg): generally well tolerated
participants with treatment-related TEAEs ([6]; hepatic impairment study, three of 16 participants): 18.8%
participants with dizziness ([6]; moderate hepatic impairment, one of 8, grade 1, nonserious, related): 12.5%
participants with urinary tract infection ([6]; moderate hepatic impairment, one of 8, grade 2, nonserious, not related): 12.5%
